Assay outcomes: PubChem, The Scripps Research Institute Molecular Screening Center
HTR1E agonist: agonists of human 5-HT1E serotonin receptor | P28566 | CHO 5-HT1E Ga15 NFAT-bla reporter, FRET; 0% DMSO wells, 100% control agonist wells | activation, % at 6 µM | 65,000 tested, 0.69% active | AID 574;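 active = activation above a set limit, the screen-wide mean activation plus 3 SD, cut at about 8.5% in these data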;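 note: 100% = positive control agonist at 1 µM giving full maximal response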
HEK293 NFkB inh: lowers PMA/ionomycin-induced NF-kB signal in HEK293 cells; HEK-293 NF-kB luciferase reporter, luminescence; inhibition, % at 3 µM; 62,000 tested, 0.21% active; AID 465;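 active = inhibition above the mean of all tested compounds plus 3 SD, cut at about 40% in these data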;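 note: 0% = stimulated DMSO wells and 100% = 10 µM reference inhibitor 5653914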
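Timing: 1 h pretreatment, 16 h stimulation, 37 °C; system: HEK-293 cells with stable firefly luciferase reporter driven by four HIV NF-kB elements; doses: 3 µM once, 0.30% DMSO; measured by: luciferase luminescence; control set: DMSO and 10 µM reference inhibitor; repeats: single test; reagent: PMA plus ionomycin mix as NF-kB-activating stimulus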
HTR1A agonist: agonists of human 5-HT1a serotonin receptor. P08908. CHO 5-HT1a Ga15 NFAT-bla reporter, FRET ratio; 0% basal, 100% maximal reference agonist. activation, % at 10 µM. 65,000 tested, 0.56% active. AID 567;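 active = activation above the screen-wide mean activation plus 3 SD, cut at about 19% in these data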;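 note: 0% = DMSO wells and 100% = 5-CT at EC100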
Target sequence (P08908 whole entry, looked up): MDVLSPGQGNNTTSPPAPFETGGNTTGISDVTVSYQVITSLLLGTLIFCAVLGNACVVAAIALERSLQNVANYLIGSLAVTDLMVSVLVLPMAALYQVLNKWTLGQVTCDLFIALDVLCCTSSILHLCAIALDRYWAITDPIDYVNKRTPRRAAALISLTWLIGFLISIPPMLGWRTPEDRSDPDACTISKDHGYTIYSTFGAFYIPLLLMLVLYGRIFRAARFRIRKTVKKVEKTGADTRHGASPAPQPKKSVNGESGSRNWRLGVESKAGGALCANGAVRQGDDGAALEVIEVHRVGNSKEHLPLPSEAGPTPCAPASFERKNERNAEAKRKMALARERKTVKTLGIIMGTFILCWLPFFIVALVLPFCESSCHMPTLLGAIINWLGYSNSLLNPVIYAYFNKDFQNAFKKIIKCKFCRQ
HTR1E antagonist: blocks the human 5-HT1E serotonin receptor | P28566 | CHO 5-HT1E Ga15 NFAT-bla reporter, FRET, antagonist | inhibition, % at 6 µM | 65,000 tested, 0.99% active | AID 571;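 active = inhibition above a set limit, the mean inhibition across every tested compound plus 3 SD, cut at about 29% in these data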;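 note: signal is the 460 over 535 nm emission ratio of beta-lactamase substrate; 0% = agonist plus DMSO wells and 100% = wells without agonist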
Jurkat viability: reduces viability or proliferation of Jurkat cells; 56,000 tested, 1.2% active; inhibition, % at 4 µM; Jurkat E6.1 viability, ATP luminescence, 48 h; AID 463;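 active = inhibition above the mean inhibition of all tested compounds plus 3 SD, cut at about 28% in these data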
5-HT1A blocker: 5-HT1a (human) receptor antagonism | P08908 | CHO 5-HT1a Ga15 NFAT-bla reporter, antagonist mode | inhibition, % at 10 µM | 62,000 tested, 0.68% active;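 active = inhibition above the mean of all tested compounds plus 3 SD, cut at about 43% in these data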;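 note: receptor stimulated by 5-CT agonist at 100 nM near EC80; beta-lactamase reporter measured by ratiometric fluorescence of a cleavable substrate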
* marks the source's active call; other numbers are inactive results; · = not tested or not shown. An excerpt weighted towards active compounds, which were near 3.3% of everything screened.

SMILES	HTR1E agonist	HEK293 NFkB inh	HTR1A agonist	HTR1E antagonist	Jurkat viability	5-HT1A blocker
O=C(NCCCN1CCOCC1)C(C(=O)c1ccccc1)n1ccccc1=O (centres undefined)	2	3	-2	0	4	-11
Cc1ccc(NC(=O)CCNS(=O)(=O)c2ccc3c(c2)oc(=O)n3C)cc1	32*	10	-1	-8	-3	-11
CCN1C(=O)c2cccc3c(NS(=O)(=O)c4ccc(NC(C)=O)cc4)ccc1c23	0	4	0	3	16	0
COCCCNC(=O)c1ccc(CS(=O)(=O)c2ccc(Br)cc2)o1	0	15	0	11	4	9
O=C(O)CN1CCN(Cc2ccc(F)cc2Cl)C1=O	1	12	-1	4	0	6
Cc1nn(-c2ccccc2)c2sc(C(=O)O)cc12	0	6	1	7	·	6
COc1cc(C(=O)OCC(=O)c2cc(C)n(C)c2C)cc(OC)c1OC	0	22	-3	5	42*	14
O=C(O)Cn1c(SC2CCCCC2)nc2ccccc21	0	12	19*	-16	2	-1
O=C(c1cccc(F)c1)N1CCN(c2cccc(Cl)c2)CC1	0	2	-3	0	80*	12
COc1ccc2c(c1)c1nnc(SC)nc1n2C	17*	1	2	13	-3	4
Cc1cnn(-c2nc(-c3cccs3)cc(C(F)(F)F)n2)c1	-1	19	-4	29*	5	17
CCOC(=O)CSC1=C(C#N)C(c2ccccc2Cl)C(C(=O)OC)C(=O)N1 (centres undefined)	1	10	3	0	-5	-4
CCOC(=O)N1CCN(CC(=O)Nc2c(C(=O)OC)[nH]c3ccc(Cl)cc23)CC1	-1	28	0	8	31*	4
CCOc1cc(C#N)c(NC(=O)c2cccnc2)cc1OCC	-1	35	-1	5	72*	10
Cn1nc(C(=O)Nc2c(-c3ccccc3)nc3sccn23)c2ccccc2c1=O	0	14	1	-2	-5	4
C=CCn1c(-c2cccs2)nc2ccccc21	0	10	0	5	-5	6
Cc1cccc(NC(=O)C(NS(=O)(=O)c2ccc3c(c2)CCC(=O)N3)c2ccccc2)n1 (centres undefined)	-2	13	-3	0	4	5
COc1cc(OC)cc(-c2cc3nc(C)c(CCC(=O)O)c(C)n3n2)c1	-1	63*	-2	6	2	1
O=C1CC(c2ccc(F)c(Br)c2)C2=C(CCCC2=O)N1 (centres undefined)	-1	4	-3	-2	2	1
CC1CCCN(C(C(=O)Nc2ccc3c(c2)OCO3)c2ccccc2)C1 (centres undefined)	1	19	-2	13	6	49*
COc1ccccc1NC(=O)Cc1csc(N)n1	0	10	-2	4	-4	-6
COCC(C)NC(=O)NC1(C(F)(F)F)Oc2ccc(Cl)cc2O1 (centres undefined)	1	20	-2	5	·	8
COc1cccc(-c2cc(C(F)(F)F)nc(N3CCCCC3)n2)c1	0	25	99*	-6	·	-4
CCOC(=O)c1c(NC(=O)c2noc3c2CCCC3)sc(C)c1C	0	14	-1	-3	-1	-2
O=C1NC2CCCCC2NC1CC(=O)N1CCN(c2ccccc2)CC1 (centres undefined)	-1	17	-1	5	-8	-5
SMILES	HTR1E agonist	HEK293 NFkB inh	HTR1A agonist	HTR1E antagonist	Jurkat viability	5-HT1A blocker
NS(=O)(=O)c1ccc(CCNc2ncnc3sccc23)cc1	-1	29	-4	8	85*	1
COc1ccc(-c2cc3nc4n(c(=O)c3s2)CCOC4)cc1	3	·	-2	-4	·	·
O=C(NCCCN1CCN(c2cccc(Cl)c2)CC1)c1cccc(N2CCCC2=O)c1	2	12	2	0	·	89*
CCCCn1c(CN2CCN(c3ccccc3)CC2)nc2c1c(=O)n(C)c(=O)n2C	0	26	1	9	38*	-9
CC(=O)Nc1ccc(SCC(=O)c2cc(C)n(Cc3cccs3)c2C)cc1	-1	13	-2	11	5	2
COc1ccc(N2CCN(S(=O)(=O)c3cccs3)CC2)cc1	0	4	26*	2	-2	-3
Cc1c(Br)cc(C(=O)NCc2ccco2)c(C)c1C	0	6	-1	13	-1	12
O=C(CSc1nc(-c2ccco2)cc(C(F)(F)F)n1)Nc1ccc2c(c1)OCO2	0	16	0	10	29*	20
N#Cc1c(NC(=O)CSC2=NCCS2)sc2c1CCCC2	-2	-3	-3	15	2	11
O=C(CCn1nnc2ccccc21)Nc1nnc(Cc2ccc(F)cc2)s1	13*	20	-1	3	2	6
Cc1cc(C(=O)Nc2sc3c(c2C#N)CCC3)no1	1	-44	-1	2	45*	14
CCC(C)NC(=O)c1ccccc1NC(=O)CN1C(=O)c2ccccc2S1(=O)=O (centres undefined)	0	5	-2	-6	-1	3
Cc1cccc(C(=O)NCCN2CCN(c3ccccc3)CC2)c1	0	0	52*	3	-1	-278
CC(C)(C)n1ncc2c(=O)n(CC(=O)NCc3ccccc3)cnc21	0	-21	-3	-7	32	-13
CCn1nnc(-c2ccccc2NC(=O)c2cc(OC)c(OC)c(OC)c2)n1	1	20	1	31*	2	3
CCOC(=O)Nc1nc(C)c(C(=O)N(C)C)s1	0	9	-1	1	-3	3
Clc1ccc(SCCCCn2ccnc2)cc1	0	-9	-3	-12	3	-5
CCSc1nnc(NC(=O)c2cccc(OCc3c(C)noc3C)c2)s1	-1	-4	-1	-3	·	-2
CCn1cc(C(C)NC(=O)COc2ccc(Cl)cc2C)c(C)n1 (centres undefined)	-1	13	-2	0	7	-1
COC(=O)NCc1cccc(CNC(=O)OC)c1	0	14	-1	0	-7	-4
CCOC(=O)c1ccccc1NC(=O)c1ccc(NS(C)(=O)=O)cc1	-1	-5	1	34*	12	9
